Data: ChEMBL document CHEMBL1157640, “Exploration of inhibitors for diaminopimelate aminotransferase” (Bioorg Med Chem, 2010)
Active and inactive are the calls of the source. The calls are words filed in the database; no cut-off is given here.

Experiments:
[1] = biological target: LL-diaminopimelate aminotransferase, chloroplastic (Arabidopsis thaliana) (UniProt Q93ZN9); test: Inhibition of Arabidopsis thaliana LL-DAP-AT expressed in Escherichia coli at 10 uM by aminobenzaldehyde-based assay
How it was run: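 Robotic 96-well screen against C-terminal His6-tagged A. thaliana LL-DAP-AT (0.0043 mg/mL final) in 100 mM HEPES-KOH pH 7.6, with 8.5 mM 2-oxoglutarate, 7 mM OAB and 2.0 mM LL-DAP final. Inhibitor 10 µM final in DMSO, assuming MW 500. Absorbance at 440 nm read in triplicate before enzyme addition and after 3 h at room temperature. Activity taken relative to no-inhibitor wells; no-enzyme wells served as blank.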

[2] = biological target: LL-diaminopimelate aminotransferase, chloroplastic (Arabidopsis thaliana, UniProt Q93ZN9); test: Inhibition of Arabidopsis thaliana LL-DAP-AT expressed in Escherichia coli by aminobenzaldehyde-based assay
How it was run: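 His6-tagged A. thaliana LL-DAP-AT (0.0043 mg/mL final) in 1 mL cuvettes with 100 mM HEPES-KOH pH 7.6, 8.5 mM 2-OG, 7 mM OAB and 2.0 mM LL-DAP. Inhibitor at 5–200 µM final, added in 50 µL DMSO. A440 followed for 200 min, read every 2 min.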

[3] = biological target: LL-diaminopimelate aminotransferase, chloroplastic (Arabidopsis thaliana) (UniProt Q93ZN9); test: Inhibition of Arabidopsis thaliana LL-DAP-AT expressed in Escherichia coli assessed as time dependent type of inhibition by aminobenzaldehyde-based assay
How it was run: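 Recombinant C-terminal His6-tagged enzyme (0.043 mg/mL, 100 µL) preincubated with 50 µL inhibitor (stock chosen from IC50 measurements) for six different times. Mixture then added to 850 µL substrate buffer: 100 mM HEPES-KOH pH 7.6, 2-oxoglutarate, 2-aminobenzaldehyde, racemic DAP. Absorbance at 440 nm recorded for 200 min. Percentage inhibition compared across preincubation times; no-inhibitor and no-enzyme controls included.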

Carnobacterium divergens = test: Antimicrobial activity against Carnobacterium divergens LV13 at <200 ug/mL; assay type: functional, organism-based
How it was run: (§1)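 Soft agar overlay (0.75% w/v) seeded with 1% overnight culture of indicator strain, poured over 1.5% w/v solid agar; LB medium for Gram-negative, M17 for Gram-positive. 10 µL of test solution spotted and air-dried, with solvent controls (acetonitrile or methanol). Incubated overnight, 37 °C Gram-negative, 30 °C Gram-positive; scored for growth-inhibition halos.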

Pseudomonas aeruginosa = test: Antimicrobial activity against Pseudomonas aeruginosa ATCC 15442 at <200 ug/mL; assay type: functional, organism-based; how it was run: as §1
[4] = biological target: LL-diaminopimelate aminotransferase, chloroplastic (Arabidopsis thaliana) (UniProt Q93ZN9); test: Inhibition of Arabidopsis thaliana LL-DAP-AT expressed in Escherichia coli assessed as time independent type of inhibition by aminobenzaldehyde-based assay
How it was run: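 Enzyme (100 µL) and inhibitor (50 µL) were preincubated for six different times, then added to 850 µL of OAB-coupled substrate buffer. Inhibitor level was chosen from the IC50. A440 recorded as in the IC50 assay, with positive and no-enzyme controls. Time independence was judged by whether percent inhibition changed with preincubation time.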

Escherichia coli = test: Antimicrobial activity against Escherichia coli DH5alpha at <200 ug/mL; assay type: functional, organism-based; how it was run: as §1
Salmonella typhimurium = test: Antimicrobial activity against Salmonella Typhimurium ATCC 23564 at <200 ug/mL; assay type: functional, organism-based; conditions: Salmonella enterica subsp. enterica serovar Typhimurium; how it was run: as §1
Staphylococcus aureus = test: Antimicrobial activity against Staphylococcus aureus ATCC 25923 at <200 ug/mL; assay type: functional, organism-based; how it was run: as §1

LL-diaminopimelate aminotransferase, chloroplastic (Arabidopsis thaliana), sequence (Q93ZN9 whole entry): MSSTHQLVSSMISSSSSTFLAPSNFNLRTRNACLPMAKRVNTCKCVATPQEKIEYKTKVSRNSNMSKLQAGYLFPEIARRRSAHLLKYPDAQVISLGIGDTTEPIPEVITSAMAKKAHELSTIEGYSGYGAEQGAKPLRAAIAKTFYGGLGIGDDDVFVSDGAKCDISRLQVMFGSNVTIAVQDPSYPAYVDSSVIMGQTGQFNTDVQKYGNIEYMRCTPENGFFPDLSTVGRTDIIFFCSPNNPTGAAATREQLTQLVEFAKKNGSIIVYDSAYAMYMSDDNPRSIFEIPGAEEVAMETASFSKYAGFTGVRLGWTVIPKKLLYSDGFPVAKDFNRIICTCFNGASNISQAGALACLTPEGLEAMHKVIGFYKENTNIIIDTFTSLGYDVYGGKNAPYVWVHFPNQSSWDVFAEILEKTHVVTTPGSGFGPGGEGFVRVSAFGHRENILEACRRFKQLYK
LL-diaminopimelate aminotransferase, chloroplastic, sequence (Q93ZN9 whole entry): as above

Row | SMILES | inhibition [1] [%] | IC50 ([2]; read-out: IC50) [µM] | also measured
1 | N=C1NC(=O)/C(=C/c2ccc(-c3ccc([N+](=O)[O-])cc3Br)o2)S1 | 13 | 85 | 
2 | C=CCN1C(=O)/C(=C2/C(=O)N(S(=O)(=O)c3ccc(OC)cc3)c3ccccc32)SC1=S | 18 | 194 | 
3 | COc1ccc(/C=C2\SC(=S)NC2=O)cc1I | 29 | 180 | 
4 | CC(=O)NN1C(=O)/C(=C/c2ccc(-c3ccc([N+](=O)[O-])cc3)o2)SC1=S |  | 73 | 
5 | CCOC(=O)C1=C(Nc2ccc([N+](=O)[O-])cc2)S/C(=C\c2ccc(N(C)C)cc2)C1=O | 19 | 141 | 
6 | CCN1C(=O)/C(=C/c2ccccc2O)SC1=S |  | > 200 | 
7 | O=C(Cn1c(/C=C2/C(=O)NC(=S)N(c3ccccc3)C2=O)cc2ccccc21)Nc1ccccc1 | 45 | 33 | inhibition [3]: Active
8 | Cc1cc(C=C2C(=O)NC(=S)NC2=O)c(C)n1C | 15 | 25 | inhibition (Carnobacterium divergens): inactive; inhibition (Pseudomonas aeruginosa): inactive; inhibition [4]: Active; inhibition (Escherichia coli): inactive; inhibition (Salmonella typhimurium): inactive; inhibition (Staphylococcus aureus): inactive
9 | CC(=O)/N=C1\NC(=O)/C(=C/c2ccc(-c3ccc([N+](=O)[O-])cc3)o2)S1 | 52 | 78 | 
10 | CCN1C(=O)/C(=C/c2ccc(OC)cc2)SC1=S |  | > 200 | 
11 | COc1ccc(/C=C2\SC(=S)N(N)C2=O)cc1 |  | 155 | 
12 | O=C(N/N=C/c1ccc(F)cc1)c1cc(-c2ccc3ccccc3c2)n[nH]1 | 14 | 161 | 
13 | COc1ccc(C=C2C(=O)NC(=S)NC2=O)cc1OCc1ccccc1Cl | 48 | 121 | 
14 | CCN1C(=O)/C(=C/c2ccc(Cl)cc2)SC1=S |  | 200 | 
15 | COc1ccc(/C=C2\SC(=S)N(NC(C)=O)C2=O)cc1 |  | > 200 | 
16 | CC(=O)NN1C(=O)/C(=C/c2ccccc2)SC1=S |  |  | IC50 [2]: Not Active
17 | CC(=O)NN1C(=O)/C(=C/c2ccc(Br)o2)SC1=S | 13 | 41 | inhibition [4]: Active
18 | CN1C(=O)C(=Cc2cccn2-c2cccc([N+](=O)[O-])c2)C(=O)N(C)C1=O | 13 | > 200 | 
19 | COc1ccc(/C=C2\SC(=S)NC2=O)cc1 |  | 142 | 
20 | Cc1ccsc1/C=C1\SC(=S)N(CC2CCCO2)C1=O (stereo unspecified) | 14 | > 200 | 
21 | O=C1OC(c2ccccc2Cl)=N/C1=C/c1ccc(OC(=O)c2ccccc2Cl)c(O)c1 | 30 | 81 | 
22 | O=C(Cn1c(/C=C2/C(=O)NC(=O)N(c3cccc(F)c3)C2=O)cc2ccccc21)Nc1ccccc1 | 18 | 52 | 

Row | SMILES | inhibition [1] [%] | IC50 ([2]; read-out: IC50) [µM] | also measured
23 | CC(=O)c1ccc(Nc2nc(-c3cc4ccccc4oc3=O)cs2)cc1 | 16 | > 200 | 
24 | Cc1ccc(C2=NC(=O)/C(=C/c3cc4c(cc3Br)OCO4)S2)cc1 | 13 | 130 | 
25 | O=C1NC(=S)S/C1=C\c1ccc(Cl)cc1 |  | > 200 | 
26 | NNC(=O)c1cc2ccccc2cc1NS(=O)(=O)c1ccccc1 | 33 | 5 | inhibition (Carnobacterium divergens): inactive; inhibition (Pseudomonas aeruginosa): inactive; inhibition (Escherichia coli): inactive; inhibition (Salmonella typhimurium): inactive; inhibition (Staphylococcus aureus): inactive
27 | C/C(=N\NC(=O)c1cc(C2CC2)n[nH]1)c1ccc(C)cc1 | 14 | > 200 | 
28 | Cc1ccc(N2C(=O)/C(=C\c3cc4ccccc4n3CC(=O)O)C(=O)N(C)C2=O)cc1 | 17 | 37 | 
29 | COc1ccc(N2C(=O)NC(=O)/C(=C/c3ccc(-c4cccc(Cl)c4)o3)C2=O)cc1 | 20 | 42 | 
30 | Cc1ccc(OCCn2c(C=C3C(=O)NC(=O)NC3=O)cc3ccccc32)cc1C | 28 | 99 | 
31 | O=C1OC(c2ccccc2)=C/C1=N\Nc1ccccc1C(=O)O | 16 | 39 | inhibition (Carnobacterium divergens): inactive; inhibition (Pseudomonas aeruginosa): inactive; inhibition [4]: Active; inhibition (Escherichia coli): inactive; inhibition (Salmonella typhimurium): inactive; inhibition (Staphylococcus aureus): inactive
32 | O=C1NC(=S)S/C1=C\c1cccc2ccccc12 |  |  | IC50 [2]: Not Active
33 | Cc1[nH]n(-c2ccccc2)c(=O)c1C=C1C(=O)N(C)C(=O)N(C)C1=O | 20 | 45 | inhibition [4]: Active
34 | COc1ccc(/C=C2/C=C(c3ccccc3)OC2=O)c(OC)c1 | 14 | 159 | 
35 | Cc1ccc(NC(=O)/C(C#N)=C/c2ccc(N(C)C)o2)cc1C | 14 | > 200 | 
36 | COc1ccccc1N1C(=O)/C(=C\c2cc3ccccc3n2Cc2ccccc2)C(=O)NC1=S | 20 | 62 | 
37 | Cc1ccsc1/C=C1\SC(=S)N(C(C)c2ccccc2)C1=O (stereo unspecified) | 13 | 127 | 
38 | C=CCN1C(=O)/C(=C\c2cc3ccccc3n2C)C(=O)NC1=S | 35 | 75 | 
39 | C=CCN1C(=O)/C(=C\c2cc3ccccc3n2Cc2ccc([N+](=O)[O-])cc2)C(=O)NC1=S | 33 | 69 | 
40 | COc1ccc(OC)c(Nc2nc3ccccc3nc2NS(=O)(=O)c2cccc([N+](=O)[O-])c2)c1 | 13 | 153 | 
41 | O=C1NC(=S)S/C1=C\c1ccccc1[N+](=O)[O-] |  |  | IC50 [2]: Not Active
42 | O=C1NC(=S)S/C1=C\c1ccccc1O |  | > 200 | 
43 | COc1cc(OC)c(OC)cc1/C=N/n1c(S)nnc1-c1ccc(C)cc1 | 18 | > 200 | 
44 | N/C(=N\[N+](=O)[O-])N/N=C\c1ccc(-c2cccc([N+](=O)[O-])c2)o1 | 13 | > 200 | 

Row | SMILES | inhibition [1] [%] | IC50 ([2]; read-out: IC50) [µM] | also measured
45 | NN1C(=O)/C(=C/c2ccccc2)SC1=S |  |  | IC50 [2]: Not Active
46 | C=C(C)COc1ccc2c(c1)oc(=O)c1cc(OC)ccc12 | 25 | > 200 | 
47 | Cc1ccc(S(=O)(=O)N2C(=O)/C(=C3\SC(=S)NC3=O)c3ccccc32)cc1 | 25 | 70 | 
48 | CCOC(=O)C1=C(Nc2ccc(OC)cc2)S/C(=C\c2ccc(N(C)C)cc2)C1=O | 22 | > 200 | 
49 | CN(C)c1ccc(/C=C2\SC(=S)NC2=O)cc1 |  | 127 | 
50 | COc1cc(-c2nnc(SCC(=O)c3ccc(F)cc3)n2-c2ccccc2)cc(OC)c1OC | 14 | > 200 | 
51 | O=C(N/N=C/c1ccc(O)cc1O)c1[nH]c2ccc([N+](=O)[O-])cc2c1-c1ccccc1 | 15 | 45 | 
52 | Cc1nc(C)c(C(=O)/C=C2/Nc3ccccc3NC2=O)s1 | 18 | 56 | 
53 | C=CCN1C(=O)NC(=O)/C(=C/c2ccc(-c3ccc(C(=O)OCC)cc3)o2)C1=O | 16 | > 200 | 
54 | O/C(=C\c1nc2ccccc2nc1O)c1cccs1 | 15 | 31 | 
55 | CN1C(=O)/C(=C/c2cc3ccccc3n2CC(=O)O)C(=O)N(c2ccc(Cl)cc2)C1=O | 14 | 65 | 
56 | NN1C(=O)/C(=C/c2ccc(Cl)cc2)SC1=S |  |  | IC50 [2]: Not Active
57 | O=C1/C(=C/c2cn(-c3ccccc3)nc2-c2cccs2)SC(=S)N1C1CCS(=O)(=O)C1 (stereo unspecified) | 13 | 117 | 
58 | CCN1C(=O)/C(=C/c2ccccc2)SC1=S |  | > 200 | 
59 | CC(=O)NN1C(=O)/C(=C/c2ccc(Cl)cc2)SC1=S |  |  | IC50 [2]: Not Active
60 | CCN1C(=O)/C(=C/c2cccc3ccccc23)SC1=S |  | 200 | 
61 | Cc1c(C(=O)NC(=S)Nc2ccc3oc(-c4ccccc4Cl)nc3c2)oc2ccccc12 | 19 | 83 | 
62 | Cc1ccc(N2C(=O)/C(=C\c3cc4ccccc4[nH]3)C(=O)NC2=S)cc1 | 16 | 164 | 
63 | CCN1C(=O)/C(=C/c2cc(Cc3ccccc3Cl)ccc2O)SC1=S | 13 | 46 | inhibition [4]: Active
64 | O=C1NC(=S)N(c2cccc(Br)c2)C(=O)/C1=C\c1ccco1 | 17 | > 200 | 
